Test results reported in ChEMBL document CHEMBL1944603, “An efficient synthesis of highly functionalized novel chromeno[4,3-b]pyrroles and indolizino[6,7-b]indoles as potent antimicrobial and antioxidant agents” (2012).
In brackets after ≈: the same amount, converted by molar mass.

Key:
Format in all cases: functional
[1] = test system: Radical scavenging activity; test: Antioxidant activity assessed as DPPH free radical scavenging activity at 50 ug by spectrophotometer
Outline: (§1)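 DPPH radical scavenging measured spectrophotometrically by Blois's method at 50, 500 and 1000 µg. Absorbance read at 517 nm. Percent scavenging is the absorbance decrease at 517 nm relative to the absorbance of DPPH solution without test compound. L-ascorbic acid as standard.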

[2] = test system: Bacillus subtilis; test: Antimicrobial activity against Bacillus subtilis at 25 ug/ml by agar diffusion assay
Outline: (§2)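 Agar diffusion assay in duplicate against the human bacterial pathogens; tetracycline as reference control.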

[3] = test system: Bacillus subtilis; test: Antimicrobial activity against Bacillus subtilis at 50 ug/ml by agar diffusion assay; outline: as §2
[4] = test system: Bacillus subtilis; test: Antimicrobial activity against Bacillus subtilis at 75 ug/ml by agar diffusion assay; outline: as §2
[5] = test system: Bacillus subtilis; test: Antimicrobial activity against Bacillus subtilis at 100 ug/ml by agar diffusion assay; outline: as §2
[6] = test system: Staphylococcus aureus; test: Antimicrobial activity against Staphylococcus aureus at 25 ug/ml by agar diffusion assay; outline: as §2
[7] = test system: Staphylococcus aureus; test: Antimicrobial activity against Staphylococcus aureus at 50 ug/ml by agar diffusion assay; outline: as §2
[8] = test system: Staphylococcus aureus; test: Antimicrobial activity against Staphylococcus aureus at 75 ug/ml by agar diffusion assay; outline: as §2
[9] = test system: Staphylococcus aureus; test: Antimicrobial activity against Staphylococcus aureus at 100 ug/ml by agar diffusion assay; outline: as §2
[10] = test system: Pseudomonas aeruginosa; test: Antimicrobial activity against Pseudomonas aeruginosa at 25 ug/ml by agar diffusion assay; outline: as §2
[11] = test system: Pseudomonas aeruginosa; test: Antimicrobial activity against Pseudomonas aeruginosa at 50 ug/ml by agar diffusion assay; outline: as §2
[12] = test system: Pseudomonas aeruginosa; test: Antimicrobial activity against Pseudomonas aeruginosa at 75 ug/ml by agar diffusion assay; outline: as §2
[13] = test system: Pseudomonas aeruginosa; test: Antimicrobial activity against Pseudomonas aeruginosa at 100 ug/ml by agar diffusion assay; outline: as §2
[14] = test system: Klebsiella pneumoniae; test: Antimicrobial activity against Klebsiella pneumoniae at 25 ug/ml by agar diffusion assay; outline: as §2
[15] = test system: Klebsiella pneumoniae; test: Antimicrobial activity against Klebsiella pneumoniae at 50 ug/ml by agar diffusion assay; outline: as §2
[16] = test system: Klebsiella pneumoniae; test: Antimicrobial activity against Klebsiella pneumoniae at 75 ug/ml by agar diffusion assay; outline: as §2
[17] = test system: Klebsiella pneumoniae; test: Antimicrobial activity against Klebsiella pneumoniae at 100 ug/ml by agar diffusion assay; outline: as §2
[18] = test system: Fusarium oxysporum; test: Antifungal activity against Fusarium oxysporum
Outline: (§3)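 Agar diffusion assay in duplicate against the plant fungal pathogens; read-out as minimum inhibitory concentration (MIC); carbendazim as reference control.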

[19] = test system: Macrophomina phaseolina; test: Antifungal activity against Macrophomina phaseolina; outline: as §3
[20] = test system: Radical scavenging activity; test: Antioxidant activity assessed as DPPH free radical scavenging activity at 500 ug by spectrophotometer; outline: as §1
[21] = test system: Radical scavenging activity; test: Antioxidant activity assessed as DPPH free radical scavenging activity at 1000 ug by spectrophotometer; outline: as §1

MIC [18]	MIC [19]	Structure (SMILES)	Activity [1]	inhibition zone (IZ) [2]	inhibition zone (IZ) [3]	inhibition zone (IZ) [4]	inhibition zone (IZ) [5]	inhibition zone (IZ) [7]	inhibition zone (IZ) [8]	inhibition zone (IZ) [9]	inhibition zone (IZ) [10]	inhibition zone (IZ) [11]	inhibition zone (IZ) [12]	inhibition zone (IZ) [13]	inhibition zone (IZ) [14]	inhibition zone (IZ) [15]	inhibition zone (IZ) [16]	inhibition zone (IZ) [17]	Activity [20]	Activity [21]	further results
85 µg/mL (≈ 165 µM)	30 µg/mL (≈ 58.3 µM)	COC(=O)[C@]12Cc3c([nH]c4ccccc34)[C@@H](c3ccc(C)cc3)N1[C@@H]1c3c(ccc4ccccc34)OC[C@@H]1C2	26%	9 mm	14 mm	16 mm	20 mm	12 mm	17 mm	19 mm	8 mm	14 mm	17 mm	20 mm	9 mm	12 mm	17 mm	21 mm	53%	87%	inhibition zone (IZ) [6]: 9 mm
110 µg/mL (≈ 237 µM)	80 µg/mL (≈ 172 µM)	COC(=O)[C@]12Cc3c([nH]c4ccccc34)[C@@H](c3ccc(C)cc3)N1[C@@H]1c3ccccc3OC[C@@H]1C2	24%	9 mm	12 mm	15 mm	20 mm	13 mm	17 mm	18 mm	8 mm	12 mm	16 mm	19 mm	8 mm	13 mm	18 mm	19 mm	49%	73%	inhibition zone (IZ) [6]: 9 mm
35 µg/mL (≈ 72.8 µM)	50 µg/mL (≈ 104 µM)	COC(=O)[C@]12Cc3c([nH]c4ccccc34)[C@@H](c3ccc(OC)cc3)N1[C@@H]1c3ccccc3OC[C@@H]1C2	28%	8 mm	11 mm	18 mm	19 mm	12 mm	16 mm	18 mm	7 mm	11 mm	15 mm	20 mm	8 mm	11 mm	19 mm	20 mm	50%	68%	
85 µg/mL (≈ 206 µM)	60 µg/mL (≈ 145 µM)	COC(=O)[C@@]1(Cc2c[nH]c3ccccc23)C[C@H]2COc3ccc4ccccc4c3[C@H]2N1	33%	10 mm	15 mm	19 mm	24 mm	13 mm	18 mm	24 mm	9 mm	14 mm	20 mm	21 mm	10 mm	14 mm	20 mm	23 mm	52%	66%	inhibition zone (IZ) [6]: 9 mm
30 µg/mL (≈ 59.9 µM)	85 µg/mL (≈ 170 µM)	COC(=O)[C@]12Cc3c([nH]c4ccccc34)[C@@H](c3ccccc3)N1[C@@H]1c3c(ccc4ccccc34)OC[C@@H]1C2	17%	9 mm	12 mm	20 mm	24 mm	13 mm	18 mm	26 mm	9 mm	13 mm	18 mm	25 mm	10 mm	12 mm	17 mm	24 mm	33%	69%	inhibition zone (IZ) [6]: 9 mm
70 µg/mL (≈ 144 µM)	20 µg/mL (≈ 41.2 µM)	COC(=O)[C@]12Cc3c([nH]c4ccccc34)[C@@H](c3ccc(Cl)cc3)N1[C@@H]1c3ccccc3OC[C@@H]1C2	21%	13.5 mm	21 mm	26 mm	36 mm	21 mm	24 mm	29 mm	16 mm	22 mm	25 mm	36 mm	16 mm	20 mm	25 mm	30 mm	43%	68%	inhibition zone (IZ) [6]: 20 mm
90 µg/mL (≈ 182 µM)	25 µg/mL (≈ 50.5 µM)	COC(=O)[C@]12Cc3c([nH]c4ccccc34)[C@@H](c3cccc([N+](=O)[O-])c3)N1[C@@H]1c3ccccc3OC[C@@H]1C2	18%	14 mm	21 mm	28 mm	40 mm	22 mm	24 mm	36 mm	17 mm	24 mm	26 mm	40 mm	15 mm	20 mm	25 mm	36 mm	42%	70%	inhibition zone (IZ) [6]: 20 mm

Second part, the compound before the results:

Structure (SMILES)	MIC [18]	MIC [19]	Activity [1]	inhibition zone (IZ) [2]	inhibition zone (IZ) [3]	inhibition zone (IZ) [4]	inhibition zone (IZ) [5]	inhibition zone (IZ) [7]	inhibition zone (IZ) [8]	inhibition zone (IZ) [9]	inhibition zone (IZ) [10]	inhibition zone (IZ) [11]	inhibition zone (IZ) [12]	inhibition zone (IZ) [13]	inhibition zone (IZ) [14]	inhibition zone (IZ) [15]	inhibition zone (IZ) [16]	inhibition zone (IZ) [17]	Activity [20]	Activity [21]	further results
O=C1O[C@H]([C@@H](O)CO)C(O)=C1O			95%																97%	99%	
COC(=O)Nc1nc2ccccc2[nH]1 [CARBENDAZIM]	20 µg/mL (≈ 105 µM)	15 µg/mL (≈ 78.5 µM)																			
COC(=O)[C@]12Cc3c([nH]c4ccccc34)[C@@H](c3ccc(OC)cc3)N1[C@@H]1c3c(ccc4ccccc34)OC[C@@H]1C2	100 µg/mL (≈ 188 µM)	95 µg/mL (≈ 179 µM)	18%	9 mm	12 mm	17 mm	20 mm	11 mm	18 mm	20 mm	10 mm	12 mm	16 mm	19 mm	9 mm	11 mm	18 mm	20 mm	48%	81%	inhibition zone (IZ) [6]: 9 mm
CN(C)[C@@H]1C(O)=C(C(N)=O)C(=O)[C@@]2(O)C(O)=C3C(=O)c4c(O)cccc4[C@@](C)(O)[C@H]3C[C@@H]12 [TETRACYCLINE]				15 mm	24 mm	29 mm	> 40 mm	24 mm	29 mm	> 40 mm	20 mm	26 mm	28 mm	> 40 mm	18 mm	22 mm	28 mm	> 40 mm			inhibition zone (IZ) [6]: 22 mm
COC(=O)[C@]12Cc3c([nH]c4ccccc34)[C@@H](c3ccccc3)N1[C@@H]1c3ccccc3OC[C@@H]1C2	30 µg/mL (≈ 66.6 µM)	40 µg/mL (≈ 88.8 µM)	28%	9 mm	11 mm	20 mm	25 mm	11 mm	18 mm	25 mm	9 mm	12 mm	20 mm	24 mm	9 mm	11 mm	19 mm	26 mm	53%	70%	inhibition zone (IZ) [6]: 9 mm
COC(=O)[C@]12Cc3c([nH]c4ccccc34)[C@@H](c3ccc(Cl)cc3)N1[C@@H]1c3c(ccc4ccccc34)OC[C@@H]1C2	90 µg/mL (≈ 168 µM)	105 µg/mL (≈ 196 µM)	26%	12 mm	18 mm	21 mm	26 mm	17 mm	20 mm	28 mm	12 mm	16 mm	20 mm	26 mm	11 mm	15 mm	22 mm	25 mm	44%	75%	inhibition zone (IZ) [6]: 14 mm
